Laboratory results: ChEMBL document CHEMBL1136985, “New pyridinone derivatives as potent HIV-1 nonnucleoside reverse transcriptase inhibitors” (J Med Chem, 2009)
pEC50: −log10 of the molar value. One block for each molecule: values may come before it.

Legend:
[1] = test system: Human immunodeficiency virus 1; assay: Antiviral activity against HIV1 NL4-3 with Y181C mutant in human TZM-b1 cells assessed as beta-galactosidase activity after 48 hrs by single round replication assay; assay type: functional, organism-based; conditions: Human immunodeficiency virus 1, NL4-3, TZM-b1, 48 h
Summary of the method: (§1)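 TZM-bl cells (DMEM, 5% heat-inactivated FBS) plated at 5000 cells/well and grown 48 h. Medium replaced with compound at 0.00128–4 µM. After 4 h, cells infected with NL4-3-derived RT-mutant virus equal to 100 ng p24. Virus stocks came from HEK293 cells transfected with sequence-verified mutant clones. At 48 h, cells lysed in PBS/0.1% NP-40/5 mM MgCl2 and β-galactosidase read with CPRG. EC50 taken from dose-response curves.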

[2] = test system: Human immunodeficiency virus 1; assay: Antiviral activity against wild type HIV1 NL4-3 in human TZM-b1 cells assessed as beta-galactosidase activity after 48 hrs; assay type: functional, organism-based; conditions: Human immunodeficiency virus 1, NL4-3, TZM-b1, 48 h
Summary of the method: (§2)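 Cells plated at 5000/well, incubated 48 h, then medium replaced with compound (0.00128 to 4 µM). Infection 4 h later with cell-free NL4-3 virus equivalent to 100 ng p24. At 48 h postinfection cells lysed in PBS with 0.1% NP-40 and 5 mM MgCl2. β-Galactosidase read with chlorophenol red β-D-galactopyranoside. EC50 taken from dose-response curves.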

[3] = test system: Human immunodeficiency virus 1; assay: Antiviral activity against HIV1 NL4-3 with L100I mutant in human TZM-b1 cells assessed as beta-galactosidase activity after 48 hrs by single round replication assay; assay type: functional, organism-based; conditions: Human immunodeficiency virus 1, NL4-3, TZM-b1, 48 h; summary of the method: as §1
[4] = Selectivity index, ratio of CC50 for human TZM-b1 cells to EC50 for HIV1 NL4-3; assay type: toxicity, cell-based; conditions: read-out: Ratio CC50/EC50
Summary of the method: (§3)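 Viability by WST-1 absorbance at 570 nm relative to drug-free control. Divided by EC50 from the 48 h β-galactosidase infection assay with NL4-3 in the same cell type.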

[5] = test system: Human immunodeficiency virus 1; assay: Antiviral activity against HIV1 NL4-3 with K103N/V108I double mutant in human TZM-b1 cells assessed as beta-galactosidase activity after 48 hrs by single round replication assay; conditions: Human immunodeficiency virus 1, NL4-3, TZM-b1, 48 h
[6] = test system: Human immunodeficiency virus 1; assay: Antiviral activity against HIV1 NL4-3 with L100I/V108I double mutant in human TZM-b1 cells assessed as beta-galactosidase activity after 48 hrs by single round replication assay; assay type: functional, organism-based; conditions: Human immunodeficiency virus 1, NL4-3, TZM-b1, 48 h; summary of the method: as §1
[7] = test system: Human immunodeficiency virus 1; assay: Antiviral activity against HIV1 NL4-3 with K103N mutant in human TZM-b1 cells assessed as beta-galactosidase activity after 48 hrs by single round replication assay; assay type: functional, organism-based; conditions: Human immunodeficiency virus 1, NL4-3, TZM-b1, 48 h; summary of the method: as §1
[8] = test system: Human immunodeficiency virus 1; assay: Antiviral activity against HIV1 NL4-3 in human TZM-b1 cells assessed as beta-galactosidase activity after 48 hrs by single round replication assay; conditions: Human immunodeficiency virus 1, NL4-3, TZM-b1, 48 h
[9] = test system: Human immunodeficiency virus 1; assay: Antiviral activity against HIV1 NL4-3 with V108I mutant in human TZM-b1 cells assessed as beta-galactosidase activity after 48 hrs by single round replication assay; assay type: functional, organism-based; conditions: Human immunodeficiency virus 1, NL4-3, TZM-b1, 48 h; summary of the method: as §1
[10] = test system: Human immunodeficiency virus 1; assay: Antiviral activity against HIV1 NL4-3 with K103N/Y181C double mutant in human TZM-b1 cells assessed as beta-galactosidase activity after 48 hrs by single round replication assay; conditions: Human immunodeficiency virus 1, NL4-3, TZM-b1, 48 h
[11] = test system: Human immunodeficiency virus 1; assay: Antiviral activity against HIV1 NL4-3 with K103N/L100I double mutant in human TZM-b1 cells assessed as beta-galactosidase activity after 48 hrs by single round replication assay; assay type: functional, organism-based; conditions: Human immunodeficiency virus 1, NL4-3, TZM-b1, 48 h; summary of the method: as §1
[12] = test system: Human immunodeficiency virus 1; assay: Antiviral activity against wild type HIV1 NL4-3 in human HeLaP4 cells assessed as beta-galactosidase activity after 48 hrs; assay type: functional, organism-based; summary of the method: as §2
[13] = Selectivity index, ratio of CC50 for human HeLaP4 cells to EC50 for HIV1 NL4-3; assay type: toxicity, cell-based; conditions: read-out: Ratio CC50/EC50; summary of the method: as §3
[14] = test system: Human immunodeficiency virus 1; assay: Antiviral activity against HIV1 NL4-3 with double K103N/L100I mutant in human MT4 cells assessed as inhibition of virus-induced cytopathicity after 5 days by multiple round replication assay; assay type: functional, organism-based; conditions: Human immunodeficiency virus 1, NL4-3, MT4, 120 h
Summary of the method: (§4)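 MT-4 human T-cells, cultured in RPMI 1640 with 10% heat-inactivated FBS at 37 °C, 5% CO2, infected with HIV-1 NL4-3-derived mutant strains, then exposed to a range of compound concentrations. After 5 days, viability of infected and mock-infected cells read by WST-1 tetrazolium cleavage.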

[15] = test system: Human immunodeficiency virus 1; assay: Antiviral activity against wild type HIV1 NL4-3 in human MT4 cells assessed as inhibition of virus-induced cytopathicity after 5 days by multiple round replication assay; assay type: functional, organism-based; conditions: Human immunodeficiency virus 1, NL4-3, MT4, 120 h
Summary of the method: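 MT-4 T cells in RPMI 1640 with 10% FBS were infected with NL4-3 (wild type or RT mutants) and exposed to a range of compound concentrations. After 5 days, viability of infected and mock-infected cells was read by WST-1 cleavage, giving EC50 against viral cytopathicity and CC50 together.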

[16] = test system: Human immunodeficiency virus 1; assay: Antiviral activity against HIV1 NL4-3 with Y181C mutant in human MT4 cells assessed as inhibition of virus-induced cytopathicity after 5 days by multiple round replication assay; assay type: functional, organism-based; conditions: Human immunodeficiency virus 1, NL4-3, MT4, 120 h; summary of the method: as §4
[17] = test system: Human immunodeficiency virus 1; assay: Antiviral activity against HIV1 NL4-3 with L100I mutant in human MT4 cells assessed as inhibition of virus-induced cytopathicity after 5 days by multiple round replication assay; assay type: functional, organism-based; conditions: Human immunodeficiency virus 1, NL4-3, MT4, 120 h; summary of the method: as §4
[18] = test system: Human immunodeficiency virus 1; assay: Antiviral activity against HIV1 NL4-3 with K103N mutant in human MT4 cells assessed as inhibition of virus-induced cytopathicity after 5 days by multiple round replication assay; assay type: functional, organism-based; conditions: Human immunodeficiency virus 1, NL4-3, MT4, 120 h; summary of the method: as §4
[19] = target: Human immunodeficiency virus type 1 reverse transcriptase (Human immunodeficiency virus 1) (UniProt Q72547); assay: Inhibition of recombinant HIV1 reverse transcriptase assessed as residual activity at 10 uM by […] incorporation assay relative to control
Summary of the method: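 Recombinant HIV-1 RT, compound at 10 µM final (from DMSO). Incubated 10 min at 37 °C, then collected on DEAE filters and washed. Counted by phosphorimager; activity expressed relative to uninhibited RT.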

[20] = Human immunodeficiency virus 1, NL4-3, HeLaP4, 48 h

SMILES: CCc1c(C)[nH]c(=O)c(CN=[N+]=[N-])c1O[C@@H]1C[C@H](C)C[C@H](C)C1
pEC50 [1]: 6.69 | pEC50 [2]: > 9.00 | pEC50 [3]: 7.47 | selectivity ratio [4]: > 54000 | pEC50 [5]: 5.36 | pEC50 [6]: 6.97 | pEC50 [7]: 7.13 | pEC50 [8]: < 5.00 | pEC50 [9]: 7.96 | pEC50 [10]: 6.16 | pEC50 [11]: 6.08

pEC50 [12, 20]: < 5.00
SMILES: CCc1c(C)[nH]c(=O)c(C(=O)O)c1OC1CCCCC1

pEC50 [12, 20]: < 5.40
SMILES: CCOC(=O)c1c(OC2CCC(CC)CC2)c(CC)c(C)[nH]c1=O (centres undefined)
selectivity ratio [13]: < 14

pEC50 ([12]; helap4): 7.37
SMILES: CCOC(=O)c1c(OC2CC(C)CC(C)C2)c(CC)c(C)[nH]c1=O (stereo in doubt; 10)

SMILES: CCc1c(C)[nH]c(=O)c(Br)c1O[C@@H]1C[C@H](C)C[C@H](C)C1
pEC50 [1]: 6.86 | pEC50 [2]: > 9.00 | selectivity ratio [4]: > 28000 | pEC50 [5]: 6.11 | pEC50 [6]: 7.42 | pEC50 [7]: 8.05 | pEC50 [8]: 5.20 | pEC50 [9]: 9.00 | pEC50 [10]: 6.28 | pEC50 [11]: 7.17

pEC50 [2]: 6.94
SMILES: CCOC(=O)c1c(S[C@@H]2C[C@H](C)C[C@H](C)C2)c(CC)c(C)[nH]c1=O
selectivity ratio [4]: 862

pEC50 [2]: > 9.00
SMILES: CCc1c(C)[nH]c(=O)c(C(C)(C)O)c1O[C@@H]1C[C@H](C)C[C@H](C)C1
selectivity ratio [4]: > 100000

SMILES: Cc1ccnc2c1NC(=O)c1cccnc1N2C1CC1 [NEVIRAPINE]
pEC50 [1]: < 5.00 | pEC50 [2]: 7.41 | pEC50 [3]: 6.60 | pEC50 [5]: < 5.00 | pEC50 [6]: < 5.00 | pEC50 [7]: 5.48 | pEC50 [8]: < 5.00 | pEC50 [9]: 6.10 | pEC50 [11]: < 5.00

SMILES: CCc1c(C)[nH]c(=O)c(CC)c1O[C@@H]1C[C@H](C)C[C@H](C)C1
pEC50 [14]: 6.84 | pEC50 [15]: 8.70 | pEC50 [16]: 7.31 | pEC50 [1]: 7.82 | pEC50 [2]: > 9.00 | pEC50 [3]: 8.22 | pEC50 [17]: 7.57 | selectivity ratio [4]: > 67000 | pEC50 [5]: 6.97 | pEC50 [6]: 6.94 | pEC50 [7]: 8.30 | pEC50 [8]: 5.27 | pEC50 [10]: 6.44 | pEC50 [18]: 7.59 | pEC50 [11]: 7.09

Activity [19]: 34.6% | pEC50 [2]: 6.41
SMILES: CCOC(=O)c1c(OC2CCCCCC2)c(CC)c(C)[nH]c1=O
selectivity ratio [4]: 205

pEC50 [12, 20]: < 5.52
SMILES: CCOC(=O)c1c(OC2CCCCC2Cl)c(CC)c(C)[nH]c1=O (centres undefined)
selectivity ratio [13]: < 33

pEC50 [12, 20]: 6.02
SMILES: CCOC(=O)c1c(OC2C(C)CCCC2C)c(CC)c(C)[nH]c1=O (centres undefined)
selectivity ratio [13]: 78

pEC50 [12, 20]: 6.59
SMILES: CCOC(=O)c1c(OC2CC(C)(C)CC(C)(C)C2)c(CC)c(C)[nH]c1=O
selectivity ratio [13]: 112

pEC50 [2]: 6.56
SMILES: CCc1c(OC2CC(C)CC(C)C2)cc(=O)[nH]c1C (centres undefined)
selectivity ratio [4]: 200
